Assay results gathered from unrelated publications.
Compare with care: the assays were run in different laboratories.

Structure (SMILES) | cell line | read-out | action | method | time | setting | IC50 [µM]
CC(C)c1ccccc1[C@@H]1CCCN1C1CC2(CCN(c3ccc(C(=O)NS(=O)(=O)c4ccc(NC[C@H]5CC[C@](C)(O)CC5)c([N+](=O)[O-])c4)c(Oc4cnc5[nH]ccc5c4)c3)CC2)C1 | DOHH-2 | cell growth or viability | – | ATP luminescence | 48 h | – | 0.0065
COc1ccc(-c2cc(-c3ccc(Br)cc3)c3c(=O)n(C)c(=O)n(C)c3n2)cc1 | HCT-116 | cell growth or viability | – | MTT | 48 h | – | 10.8
COc1cc2c3c(n(CCCN4CCOCC4)c(=O)c2cc1OC)-c1nc2c(cc1C3=O)OCO2 | Raji | cell growth or viability | – | MTS | 72 h | – | 0.374
O=C(CCO)NCc1ccccc1 | DH82 | PGE2 release | inhibitor | ELISA | 24 h | LPS-stimulated | 49.4
Nc1n[nH]c2nc(-c3cccc(O)c3)cc(-c3cc4ccccc4nc3N3CCOCC3)c12 | NFS-60 | cell growth or viability | – | MTT | 72 h | – | 0.0641
NC(=O)c1ccncc1 | DH82 | NO release | inhibitor | Griess | 24 h | LPS-stimulated | > 200
CN1Cc2c(N)cccc2C(=O)N1C1CCC(=O)NC1=O (stereo not drawn) | NCI-H929 | cell growth or viability | – | CCK-8 | 96 h | – | < 0.33
Cc1c(C(=O)O)ccc2c3n(nc12)[C@@H]1[C@H](C3)N(CC2CC2)[C@@]2(C(=O)Nc3cc(Cl)ccc32)[C@H]1c1cccc(Cl)c1F | SK-OV-3 | cell growth or viability | – | ATP luminescence | – | – | > 50
CCOc1nc(-c2cccc(O)c2)cc(-c2cc3ccccc3nc2N2CCOCC2)c1C#N | NFS-60 | cell growth or viability | – | MTT | 72 h | – | 0.085
C=C(F)C(=O)N1CCN(c2nc(OC[C@@H]3CCCN3C)nc3c2CCN(c2cccc4cccc(Cl)c24)C3)C[C@@H]1CC#N | PC-9 | cell growth or viability | – | ATP luminescence | – | – | 2.01
COc1cc2c3c(n(CCCNCCO)c(=O)c2cc1OC)-c1nc2c(cc1C3=O)OCO2 | Raji | cell growth or viability | – | MTS | 72 h | – | 0.132
O=C(CCNNC(=O)c1ccncc1)NCc1ccccc1 | DH82 | NO release | inhibitor | Griess | 24 h | LPS-stimulated | > 200
C=CC(=O)Nc1cc(Nc2nccc(-c3cn(C)c4ccccc34)n2)c(OC)cc1N(C)CCN(C)C | PC-9 | cell growth or viability | – | MTS | 72 h | – | 1.44
COc1cc2c3c(n(CCCNC(C)C)c(=O)c2cc1OC)-c1nc2c(cc1C3=O)OCO2 | Raji | cell growth or viability | – | MTS | 72 h | – | 0.18
NCCC(=O)NCc1ccccc1 | DH82 | PGE2 release | inhibitor | ELISA | 24 h | LPS-stimulated | 122
CCCOc1nc(-c2cccc(O)c2)cc(-c2cc3cc(OC)ccc3nc2N2CCOCC2)c1C#N | NFS-60 | cell growth or viability | – | MTT | 72 h | – | 0.0646
COCCC(=O)NCc1ccccc1 | DH82 | PGE2 release | inhibitor | ELISA | 24 h | LPS-stimulated | 126
COc1ccc(-c2cc(-c3ccccc3Cl)c3c(=O)n(C)c(=O)n(C)c3n2)cc1 | HCT-116 | cell growth or viability | – | MTT | 48 h | – | 14.1
